Results: ChEMBL document CHEMBL4431374, “Synthesis and Antitubercular Activity of New Benzo[b]thiophenes” (ACS Med Chem Lett, 2016)
≈ marks a conversion by molar mass, not a printed value. Calls of active or inactive are those of the source. The calls are words filed in the database; no cut-off is given here.

Key:
Type in all cases: functional
[1] = system: Mycobacterium tuberculosis variant bovis BCG; assay: Antitubercular activity against drug resistant dormant Mycobacterium bovis BCG ATCC 35734 at 3 to 30 ug/ml after 12 days by nitrate reductase assay
[2] = system: Mycobacterium tuberculosis; assay: Antitubercular activity against drug resistant dormant Mycobacterium tuberculosis H37Ra ATCC 25177 after 12 days by XTT reduction menadione assay; settings: H37Ra ATCC 25177, 288 h
In short: (§1)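 H37Ra was tested by microdilution in 96-well plates, at 30–0.001 μg/mL in one-third dilutions. Each plate carried a rifampicin and isoniazid dilution series as positive controls. Growth was scored by XTT reduction menadione assay (XRMA) and cross-checked by a final absorbance reading at 600 nm.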

[3] = system: Mycobacterium tuberculosis variant bovis BCG; assay: Antitubercular activity against dormant Mycobacterium bovis BCG ATCC 35734 after 12 days by nitrate reductase assay; settings: for MIC90: ATCC 35734, 288 h
[4] = system: Mycobacterium tuberculosis; assay: Antitubercular activity against drug resistant active Mycobacterium tuberculosis H37Ra ATCC 25177 after 8 days by XTT reduction menadione assay; settings: H37Ra ATCC 25177, 192 h; in short: as §1
[5] = system: Mycobacterium tuberculosis variant bovis BCG; assay: Antitubercular activity against active Mycobacterium bovis BCG ATCC 35734 after 8 days by nitrate reductase assay; settings: for MIC90: ATCC 35734, 192 h

Row | SMILES | Activity [1] | MIC90 [2] | MIC90 [3] | MIC90 [4] | MIC90 [5] | Activity [3] | Activity [5]
1 | Cc1ccc(O)c(-c2cc(-c3cc4ccccc4s3)[nH]n2)c1 | >97% |  |  |  |  |  | 
2 | O=C(CC(=O)c1ccccc1O)c1cc2ccccc2s1 | >97% | 2.87 µg/mL (≈ 9.68 µM) | 1.36 µg/mL (≈ 4.59 µM) | 12.4 µg/mL (≈ 41.9 µM) | 2.34 µg/mL (≈ 7.9 µM) |  | 
3 | NNC(=O)c1ccncc1 [ISONIAZID] |  | > 10 µg/mL | 0.0078 µg/mL (≈ 0.0569 µM) | > 10 µg/mL | 0.075 µg/mL (≈ 0.547 µM) |  | 
4 | Cc1ccc(O)c(C(=O)CC(=O)c2cc3ccccc3s2)c1 |  |  | 0.71 µg/mL (≈ 2.29 µM) |  |  |  | 
5 | Cc1cc(O)c(C(=O)CC(=O)c2cc3ccccc3s2)cc1Cl | >97% |  | 0.9 µg/mL (≈ 2.61 µM) |  | 0.56 to 1.9 µg/mL (≈ 1.62 to 5.51 µM) |  | 
6 | CO[C@H]1/C=C/O[C@@]2(C)Oc3c(C)c(O)c4c(O)c(c(/C=N/N5CCN(C)CC5)c(O)c4c3C2=O)NC(=O)/C(C)=C\C=C\[C@H](C)[C@H](O)[C@@H](C)[C@@H](O)[C@@H](C)[C@H](OC(C)=O)[C@@H]1C [RIFAMPIN] |  | > 10 µg/mL | 0.0042 µg/mL (≈ 0.0051 µM) | > 10 µg/mL | 0.004 µg/mL (≈ 0.00486 µM) |  | 
7 | Cc1ccc(C(=O)CC(=O)c2cc3ccccc3s2)c(O)c1 | >97% | 9.42 µg/mL (≈ 30.4 µM) | 1.61 µg/mL (≈ 5.19 µM) | 8.97 µg/mL (≈ 28.9 µM) | 1.68 µg/mL (≈ 5.41 µM) |  | 
8 | Cc1cc2oc(-c3cc4ccccc4s3)cc(=O)c2cc1Cl |  | 9.1 µg/mL (≈ 27.8 µM) | 0.6 µg/mL (≈ 1.84 µM) | 9.58 µg/mL (≈ 29.3 µM) | 0.56 µg/mL (≈ 1.71 µM) |  | 
9 | O=C(CC(=O)c1cc(Br)ccc1O)c1cc2ccccc2s1 | >97% | 7.11 µg/mL (≈ 18.9 µM) | 1.77 µg/mL (≈ 4.72 µM) | 8.04 µg/mL (≈ 21.4 µM) | 1.16 µg/mL (≈ 3.09 µM) |  | 
10 | O=C(CC(=O)c1cc(Cl)ccc1O)c1cc2ccccc2s1 | >97% | 2.73 µg/mL (≈ 8.25 µM) | 2.7 µg/mL (≈ 8.16 µM) | 5.3 µg/mL (≈ 16 µM) | 2.22 µg/mL (≈ 6.71 µM) |  | 
11 | O=C(CC(=O)c1cc(Cl)cc(Cl)c1O)c1cc2ccccc2s1 |  |  |  |  |  | Active | Active
12 | Cc1ccc2oc(-c3cc4ccccc4s3)cc(=O)c2c1 |  | 7.22 µg/mL (≈ 24.7 µM) | 0.61 µg/mL (≈ 2.09 µM) | 22.9 µg/mL (≈ 78.2 µM) | 0.62 µg/mL (≈ 2.12 µM) |  | 
13 | Oc1ccc(Cl)cc1-c1cc(-c2cc3ccccc3s2)[nH]n1 | >97% |  |  |  |  |  | 
14 | Oc1ccccc1-c1cc(-c2cc3ccccc3s2)[nH]n1 | >97% |  |  |  |  |  | 
